Reference: ChEMBL document CHEMBL1128718, “2-Substituted penems with amino acid-related side chains: synthesis and antibacterial activity of a new series of beta-lactam antibiotics” (1995)
≈ marks a conversion by molar mass, not a printed value.

Assays:
Type in all cases: functional
Pseudomonas aeruginosa [1] = test: In Vitro antibacterial activity against (Pa) Pseudomonas aeruginosa ATCC 27853
In short: (§1)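 Panel of standard ATCC strains plus modified strains: methicillin-resistant, hyperpermeable, β-lactamase-producing (TEM1, TEM2, SHV) and β-lactamase-lacking. MIC determined in Mueller Hinton 2 medium, inoculum 10⁴ cells/mL, incubated 24 h at 37 °C.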

Enterococcus faecalis = test: In Vitro antibacterial activity against (Ef) Enterococcus faecalis ATCC 29212; in short: as §1
Pseudomonas aeruginosa [2] = test: In Vitro antibacterial activity against (Pa G242) hyperpermeable Pseudomonas aeruginosa strain; in short: as §1
Staphylococcus aureus [3] = test: In vitro antibacterial activity against Sa MR(I) heterogeneous methicillin resistant Staphylococcus aureus
In short: (§2)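 MIC was determined in Mueller Hinton 2 medium with an inoculum of 10⁴ cells/mL and incubation for 24 h at 37 °C. Strains: Sa(I) is S. aureus ATCC 29213; Sa MR(I) is a heterogeneous methicillin-resistant S. aureus; Sa MR(II) is a homogeneous methicillin-resistant S. aureus.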

Escherichia coli [4] = test: In Vitro antibacterial activity against (Ec L) Escherichia coli […] strain; in short: as §1
Staphylococcus aureus [5] = test: In vitro antibacterial activity against Sa(I) Staphylococcus aureus ATCC 29213; in short: as §2
Pseudomonas aeruginosa [6] = test: In Vitro antibacterial activity against (Pa) hyperpermeable Pseudomonas aeruginosa […] strain; in short: as §1
Escherichia coli [7] = test: In Vitro antibacterial activity against (Ec SHV) Escherichia coli […] strain; in short: as §1
Escherichia coli [8] = test: In Vitro antibacterial activity against (Ec TEM2) Escherichia coli […] strain; in short: as §1
Escherichia coli [9] = test: In Vitro antibacterial activity against (Ec) Escherichia coli ATCC 25922; in short: as §1
Escherichia coli [10] = test: In Vitro antibacterial activity against (Ec DC2) hyperpermeable Escherichia coli strain; in short: as §1
Staphylococcus aureus [11] = test: In vitro antibacterial activity against Sa MR(II) homogeneous methicillin resistant Staphylococcus aureus; in short: as §2
Staphylococcus aureus [12] = test: In vitro antibacterial activity against Sa(II) Staphylococcus aureus ATCC 25923; in short: as §1
Escherichia coli [13] = test: In Vitro antibacterial activity against (Ec TEM1) Escherichia coli […] strain; in short: as §1

Structure (SMILES) | MIC (Pseudomonas aeruginosa [1]) | MIC (Enterococcus faecalis) | MIC (Pseudomonas aeruginosa [2]) | MIC (Staphylococcus aureus [3]) | MIC (Escherichia coli [4]) | MIC (Staphylococcus aureus [5]) | MIC (Pseudomonas aeruginosa [6]) | MIC (Escherichia coli [7]) | MIC (Escherichia coli [8]) | MIC (Escherichia coli [9]) | MIC (Escherichia coli [10]) | MIC (Staphylococcus aureus [11]) | MIC (Staphylococcus aureus [12]) | MIC (Escherichia coli [13])
C[C@@H](O)[C@H]1C(=O)N2C(C(=O)O)=C(CN(C)CCC(N)=O)S[C@H]12 | > 64 µg/mL | 16 µg/mL (≈ 48.6 µM) | 1 µg/mL (≈ 3.04 µM) | 0.12 µg/mL (≈ 0.364 µM) | 1 µg/mL (≈ 3.04 µM) | 0.12 µg/mL (≈ 0.364 µM) | 2 µg/mL (≈ 6.07 µM) | 1 µg/mL (≈ 3.04 µM) | 1 µg/mL (≈ 3.04 µM) | 0.5 µg/mL (≈ 1.52 µM) | 2 µg/mL (≈ 6.07 µM) | 2 µg/mL (≈ 6.07 µM) | 0.06 µg/mL (≈ 0.182 µM) | 1 µg/mL (≈ 3.04 µM)
C[C@@H](O)[C@H]1C(=O)N2C(C(=O)O)=C(CN(C)C(Cc3ccccc3)C(N)=O)S[C@H]12 (stereo partly specified) | > 64 µg/mL | 4 µg/mL (≈ 9.86 µM) | – | 0.12 µg/mL (≈ 0.296 µM) | > 64 µg/mL | 0.12 µg/mL (≈ 0.296 µM) | > 64 µg/mL | – | > 64 µg/mL | 16 µg/mL (≈ 39.5 µM) | 1 µg/mL (≈ 2.47 µM) | 2 µg/mL (≈ 4.93 µM) | 0.015 µg/mL (≈ 0.037 µM) | 32 µg/mL (≈ 78.9 µM)
C[C@@H](O)[C@H]1C(=O)N2C(C(=O)O)=C(CN(C)CC(=O)N3CCN(C)CC3)S[C@H]12 | > 64 µg/mL | 16 µg/mL (≈ 40.2 µM) | 1 µg/mL (≈ 2.51 µM) | 0.5 µg/mL (≈ 1.25 µM) | 1 µg/mL (≈ 2.51 µM) | 0.25 µg/mL (≈ 0.627 µM) | 4 µg/mL (≈ 10 µM) | 1 µg/mL (≈ 2.51 µM) | 1 µg/mL (≈ 2.51 µM) | 0.5 µg/mL (≈ 1.25 µM) | 1 µg/mL (≈ 2.51 µM) | 4 µg/mL (≈ 10 µM) | 0.25 µg/mL (≈ 0.627 µM) | 1 µg/mL (≈ 2.51 µM)
C[C@@H](O)[C@H]1C(=O)N2C(C(=O)O)=C(CN(C)CC(=O)N(C)C)S[C@H]12 | > 64 µg/mL | – | 0.5 µg/mL (≈ 1.46 µM) | – | 0.5 µg/mL (≈ 1.46 µM) | 0.25 µg/mL (≈ 0.728 µM) | 4 µg/mL (≈ 11.6 µM) | 1 µg/mL (≈ 2.91 µM) | 1 µg/mL (≈ 2.91 µM) | 0.5 µg/mL (≈ 1.46 µM) | 1 µg/mL (≈ 2.91 µM) | 4 µg/mL (≈ 11.6 µM) | 0.12 µg/mL (≈ 0.349 µM) | 1 µg/mL (≈ 2.91 µM)
C[C@@H](O)[C@H]1C(=O)N2C(C(=O)O)=C(CN3CCC(C(N)=O)CC3)S[C@H]12 | > 64 µg/mL | 16 µg/mL (≈ 45 µM) | 2 µg/mL (≈ 5.63 µM) | 0.12 µg/mL (≈ 0.338 µM) | 2 µg/mL (≈ 5.63 µM) | 0.06 µg/mL (≈ 0.169 µM) | 1 µg/mL (≈ 2.81 µM) | 2 µg/mL (≈ 5.63 µM) | 2 µg/mL (≈ 5.63 µM) | 2 µg/mL (≈ 5.63 µM) | 2 µg/mL (≈ 5.63 µM) | 2 µg/mL (≈ 5.63 µM) | 0.015 µg/mL (≈ 0.0422 µM) | 2 µg/mL (≈ 5.63 µM)
